Type in all cases: functional
For test [1], the system named is Streptococcus pneumoniae. Put plainly: Antimicrobial activity against Streptococcus pneumoniae BSF-11524 isolate with erm(B) and L4 mutation. A digest of the protocol: (§1)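 MIC by agar dilution per CLSI guidelines, also by Etest. Pneumococci grown at 37°C in 5% CO2 on Mueller-Hinton agar with 5% horse blood. Interpreted with CLSI breakpoints; for telithromycin ≤1 μg/ml susceptible, 2 μg/ml intermediate, ≥4 μg/ml resistant.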

Test [2] has as its system Streptococcus pneumoniae. Put plainly: Antimicrobial activity against Streptococcus pneumoniae R6 transformants. The method in brief:
as §1

Test [3] concerns Streptococcus pneumoniae. The experiment in a line: Antimicrobial activity against Streptococcus pneumoniae PC13 isolate with L4 69GTG71 to TPS mutation. A digest of the protocol: as §1
Test [4] concerns Streptococcus pneumoniae. The experiment in a line: Antimicrobial activity against Streptococcus pneumoniae R6 with L4 mutation. A digest of the protocol:
as §1

In test [5] the test system is Streptococcus pneumoniae. The experiment in a line: Antimicrobial activity against Streptococcus pneumoniae PC13 isolate with L4 mutation. The method in brief: as §1
Test [6] relates to Streptococcus pneumoniae. The experiment in a line: Antimicrobial activity against Streptococcus pneumoniae PC13 transformants. The method in brief:
as §1

Test [7] concerns Streptococcus pneumoniae. The experiment in a line: Antimicrobial activity against Streptococcus pneumoniae PC13 isolate with erm(B) mutation. The method in brief:
as §1

Test [8] deals with Streptococcus pneumoniae. Put plainly: Antimicrobial activity against Streptococcus pneumoniae R6 with L4 69GTG71 to TPS mutation. The method in brief:
as §1

Converted amounts (≈) assume the structure as drawn.

In general, MIC refers to the lowest concentration found to suppress growth. Low values mean greater potency, high ones weaker potency. Turning to `CC[C@H]1OC(=O)[C@H](C)[C@@H](O[C@H]2C[C@@](C)(OC)[C@@H](O)[C@H](C)O2)[C@H](C)[C@@H](O[C@@H]2O[C@H](C)C[C@H](N(C)C)[C@H]2O)[C@](C)(O)C[C@@H](C)CN(C)[C@H](C)[C@@H](O)[C@]1(C)O` [AZITHROMYCIN], the MIC in the test on Streptococcus pneumoniae [1] is > 256 µg/mL; in the test with Streptococcus pneumoniae [2], 0.25 µg/mL (≈ 0.334 µM); in the test with Streptococcus pneumoniae [3], > 256 µg/mL; against Streptococcus pneumoniae [4], > 256 µg/mL; in the test with Streptococcus pneumoniae [5], > 256 µg/mL; in the test with Streptococcus pneumoniae [6], > 256 µg/mL. Moreover, the MIC in the test on Streptococcus pneumoniae [7] and against Streptococcus pneumoniae [8] was > 256 µg/mL throughout.

For the compound `CC[C@H]1OC(=O)[C@H](C)C(=O)[C@H](C)[C@@H](O[C@@H]2O[C@H](C)C[C@H](N(C)C)[C@H]2O)[C@](C)(OC)C[C@@H](C)C(=O)[C@H](C)[C@H]2N(CCCCn3cnc(-c4cccnc4)c3)C(=O)O[C@]12C` [TELITHROMYCIN], the MIC in the test with Streptococcus pneumoniae [1] was > 256 µg/mL; in the test with Streptococcus pneumoniae [2] it was 0.015 µg/mL (≈ 0.0185 µM); in the test on Streptococcus pneumoniae [3], > 256 µg/mL; in the test with Streptococcus pneumoniae [4], 0.12 µg/mL (≈ 0.148 µM); against Streptococcus pneumoniae [5] it was > 256 µg/mL; against Streptococcus pneumoniae [6], 0.06 µg/mL (≈ 0.0739 µM). Further, the MIC was determined as 1 µg/mL (≈ 1.23 µM) in the test with Streptococcus pneumoniae [7] and 0.12 µg/mL (≈ 0.148 µM) against Streptococcus pneumoniae [8].

`O=C(N[C@H](CO)[C@H](O)c1ccc([N+](=O)[O-])cc1)C(Cl)Cl` [CHLORAMPHENICOL]: the MIC in the test with Streptococcus pneumoniae [1] was 2 µg/mL (≈ 6.19 µM); against Streptococcus pneumoniae [2] it was 1.5 µg/mL (≈ 4.64 µM); in the test on Streptococcus pneumoniae [3], 12 µg/mL (≈ 37.1 µM); against Streptococcus pneumoniae [4], 2 µg/mL (≈ 6.19 µM); against Streptococcus pneumoniae [5] it was 12 µg/mL (≈ 37.1 µM); with Streptococcus pneumoniae [6], 12 µg/mL (≈ 37.1 µM). The MIC in the test with Streptococcus pneumoniae [7] worked out at 12 µg/mL (≈ 37.1 µM); with Streptococcus pneumoniae [8], 2 µg/mL (≈ 6.19 µM).

Turning to `CN(C)[C@@H]1C(O)=C(C(N)=O)C(=O)[C@@]2(O)C(O)=C3C(=O)c4c(O)cccc4[C@@](C)(O)[C@H]3C[C@@H]12` [TETRACYCLINE], the minimal inhibitory concentration (MIC) was found to be 12 µg/mL (≈ 27 µM) with Streptococcus pneumoniae [1]; 0.094 µg/mL (≈ 0.212 µM) against Streptococcus pneumoniae [2]; 8 µg/mL (≈ 18 µM) in the test on Streptococcus pneumoniae [3]; 0.094 µg/mL (≈ 0.212 µM) against Streptococcus pneumoniae [4]; 12 µg/mL (≈ 27 µM) in the test on Streptococcus pneumoniae [5]; 12 µg/mL (≈ 27 µM) against Streptococcus pneumoniae [6]. The figures for the MIC against Streptococcus pneumoniae [7] and against Streptococcus pneumoniae [8] were 8 µg/mL (≈ 18 µM) and 0.06 µg/mL (≈ 0.135 µM), respectively.

In the case of `CC[C@H]1OC(=O)[C@H](C)[C@@H](O[C@H]2C[C@@](C)(OC)[C@@H](O)[C@H](C)O2)[C@H](C)[C@@H](O[C@@H]2O[C@H](C)C[C@H](N(C)C)[C@H]2O)[C@](C)(OC)C[C@@H](C)C(=O)[C@H](C)[C@@H](O)[C@]1(C)O` [CLARITHROMYCIN], the MIC in the test with Streptococcus pneumoniae [1] was > 256 µg/mL; with Streptococcus pneumoniae [2], 0.06 µg/mL (≈ 0.0802 µM); with Streptococcus pneumoniae [3] it was > 256 µg/mL; with Streptococcus pneumoniae [4], 24 µg/mL (≈ 32.1 µM); against Streptococcus pneumoniae [5] it was > 256 µg/mL; against Streptococcus pneumoniae [6], > 256 µg/mL. The values for the MIC against Streptococcus pneumoniae [7] and in the test with Streptococcus pneumoniae [8] were > 256 µg/mL and 24 µg/mL (≈ 32.1 µM), respectively.

As for `CC[C@H]1OC(=O)[C@H](C)[C@@H](O[C@H]2C[C@@](C)(OC)[C@@H](O)[C@H](C)O2)[C@H](C)[C@@H](O[C@@H]2O[C@H](C)C[C@H](N(C)C)[C@H]2O)[C@](C)(O)C[C@@H](C)C(=O)[C@H](C)[C@@H](O)[C@]1(C)O` [ERYTHROMYCIN], the MIC in the test with Streptococcus pneumoniae [1] is > 256 µg/mL; in the test on Streptococcus pneumoniae [2], 0.094 µg/mL (≈ 0.128 µM); against Streptococcus pneumoniae [3] it was > 256 µg/mL; in the test on Streptococcus pneumoniae [4] it was > 256 µg/mL; with Streptococcus pneumoniae [5], > 256 µg/mL; with Streptococcus pneumoniae [6], > 256 µg/mL. For the same compound, the MIC in the test on Streptococcus pneumoniae [7] and in the test on Streptococcus pneumoniae [8] was > 256 µg/mL throughout.

Turning to `CCC[C@@H]1C[C@@H](C(=O)N[C@@H]([C@H]2O[C@H](SC)[C@H](O)[C@@H](O)[C@H]2O)[C@H](C)Cl)N(C)C1` [CLINDAMYCIN], the MIC was > 256 µg/mL against Streptococcus pneumoniae [1]; 0.06 µg/mL (≈ 0.141 µM) in the test on Streptococcus pneumoniae [2]; > 256 µg/mL with Streptococcus pneumoniae [3]; 0.125 µg/mL (≈ 0.294 µM) against Streptococcus pneumoniae [4]; > 256 µg/mL against Streptococcus pneumoniae [5]; > 256 µg/mL in the test with Streptococcus pneumoniae [6]. The MIC against Streptococcus pneumoniae [7] is > 256 µg/mL; in the test with Streptococcus pneumoniae [8], 0.094 µg/mL (≈ 0.221 µM).

Source of the values: ChEMBL document CHEMBL1142089, “High-level telithromycin resistance in a clinical isolate of Streptococcus pneumoniae” (2007).
